Reference: ChEMBL document CHEMBL1133085, “Synthesis, antibacterial, and cytotoxic evaluation of certain 7-substituted norfloxacin derivatives” (2000)
Converted amounts (≈) assume the structure as drawn.

Key:
Format in all cases: functional
[1] = Mean value (average log GI50) over all cell lines tested
Summary of the method: (§1)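 NCI in vitro human tumour cell line panel screen. Growth inhibition is expressed as log GI₅₀ (M), the concentration reducing cell growth to 50% of controls. The mean is the average log GI₅₀ across all cell lines tested.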

UO-31 = experiment: In vitro inhibitory activity for human renal cancer cell line UO-31 was determined.; summary of the method: as §1
CAKI-1 = experiment: In vitro inhibitory activity for human renal cancer cell line CAK-1 was determined.; summary of the method: as §1
Enterococcus faecalis = experiment: In vitro antimicrobial activity against Enterococcus faecalis (vancomycin-resistant) was determined
Summary of the method: (§2)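 Broth dilution in tryptic soy broth with 7% calf serum against clinical isolates (vancomycin-resistant E. faecalis; erythromycin/ampicillin-resistant S. pneumoniae) at 1-5 × 10⁵ CFU/mL. DMSO serial dilutions were added 1:100, giving a top concentration of 300 µM and at most 1% DMSO. Incubated 20-72 h at 37 °C. MIC (µM) read by visual turbidity or microscopy. Vehicle and reference controls; duplicate.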

Escherichia coli = experiment: In vitro antimicrobial activity against Escherichia coli was determined
Summary of the method: (§3)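 Broth microdilution MIC in nutrient broth with 1-5 × 10⁵ CFU/mL inoculum. Compounds were dissolved in 100% DMSO and serially diluted in DMSO, starting at 300 µM final with at most 1% DMSO. Plates were incubated at 37 °C for 20-72 h. MIC was read by visual turbidity or microscopy. Vehicle and reference controls were included, and tests were run in duplicate.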

Klebsiella pneumoniae = experiment: In vitro antimicrobial activity against Klebsiella pneumoniae was determined; summary of the method: as §3
[2] = In vitro antimicrobial activity against Mycobacterium ranae was determined
Summary of the method: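 MIC determined in brain heart infusion broth containing 1-5 × 10⁵ CFU/mL. Compounds in DMSO were serially diluted, starting at 300 µM final with 1% DMSO maximum. Incubation was at 37 °C for 20-72 h, with visual turbidity or microscope read-out. Vehicle and reference controls were included, and assays were run in duplicate.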

Pseudomonas aeruginosa = experiment: In vitro antimicrobial activity against Pseudomonas aeruginosa was determined; summary of the method: as §3
Proteus vulgaris = experiment: In vitro antimicrobial activity against Proteus vulgaris was determined
Summary of the method: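 MIC determined in Mueller-Hinton broth inoculated at 1-5 × 10⁵ CFU/mL. DMSO serial dilutions of compounds were used, with a top final concentration of 300 µM and DMSO at most 1%. Incubation was at 37 °C for 20-72 h. Growth was judged by turbidity or microscopy. Vehicle and reference controls were included, with duplicate assays.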

Staphylococcus aureus = experiment: In vitro antimicrobial activity against Staphylococcus aureus (methicillin-resistant) was determined
Summary of the method: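 MRSA in Mueller-Hinton broth at 1-5 × 10⁵ CFU/mL. Compound serial dilutions in 100% DMSO were added 1:100, giving a maximal test concentration of 300 µM and at most 1% DMSO. Plates were held 20-72 h at 37 °C. MIC (µM) was taken from visual turbidity or microscopic growth. Vehicle and reference-agent controls; run in duplicate.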

[3] = In vitro antimicrobial activity against […] (erythromycin and ampicillin-resistant) was determined; settings: Streptococcus pneumoniae; summary of the method: as §2
RXF 393 = experiment: In vitro inhibitory activity for human renal cancer cell line RXF-393 was determined.; summary of the method: as §1

Row | SMILES | Mean [1] | GI50 (UO-31) | GI50 (CAKI-1) | MIC (Enterococcus faecalis) | MIC (Escherichia coli) | MIC (Klebsiella pneumoniae) | MIC [2] | MIC (Pseudomonas aeruginosa) | MIC (Proteus vulgaris) | MIC (Staphylococcus aureus) | MIC [3] | GI50 (RXF 393)
1 | C=C1CC(CN2CCN(c3cc4c(cc3F)c(=O)c(C(=O)O)cn4CC)CC2)(c2ccc(OC)cc2)OC1=O (configuration not stated) | -5.19 | 2750 nM | 5130 nM |  |  |  |  |  |  |  |  | 
2 | CCn1cc(C(=O)O)c(=O)c2cc(F)c(N3CCN(C/C(C)=N/O)CC3)cc21 | >-4 | 39800 nM | > 100000 nM | 30 µM (≈ 11.7 µg/mL) | 0.51 µM (≈ 0.199 µg/mL) | 0.13 µM (≈ 0.0508 µg/mL) | 32 µM (≈ 12.5 µg/mL) | 16 µM (≈ 6.25 µg/mL) | 2 µM (≈ 0.781 µg/mL) | 0.51 µM (≈ 0.199 µg/mL) | 30 µM (≈ 11.7 µg/mL) | > 100000 nM
3 | CCn1cc(C(=O)O)c(=O)c2cc(F)c(N3CCN(C/C(=N/O)c4ccccc4)CC3)cc21 | -4.53 | 309 nM | 32400 nM | > 200 µM | 0.86 µM (≈ 0.389 µg/mL) | 0.22 µM (≈ 0.0995 µg/mL) | 55.3 µM (≈ 25 µg/mL) | 13.8 µM (≈ 6.24 µg/mL) | 3.45 µM (≈ 1.56 µg/mL) | 0.44 µM (≈ 0.199 µg/mL) | > 200 µM | 36300 nM
4 | CCn1cc(C(=O)O)c(=O)c2cc(F)c(N3CCN(CC(=O)c4ccc(OC)cc4)CC3)cc21 |  |  |  | > 200 µM | 0.83 µM (≈ 0.388 µg/mL) | 0.053 µM (≈ 0.0248 µg/mL) | > 200 µM | 13.4 µM (≈ 6.26 µg/mL) | 0.83 µM (≈ 0.388 µg/mL) | 6.7 µM (≈ 3.13 µg/mL) | > 200 µM | 
5 | C=C1CC(CN2CCN(c3cc4c(cc3F)c(=O)c(C(=O)O)cn4CC)CC2)(c2ccccc2)OC1=O (configuration not stated) | -5.47 | 1580 nM | 1860 nM |  | 98.9 µM (≈ 50 µg/mL) | 12.4 µM (≈ 6.27 µg/mL) | > 200 µM | > 200 µM | > 200 µM | 1.54 µM (≈ 0.779 µg/mL) |  | 
6 | CCn1cc(C(=O)O)c(=O)c2cc(F)c(N3CCN(C/C(=N/O)c4ccc(F)cc4)CC3)cc21 | -4.67 | 132 nM | 1910 nM | > 200 µM | 6.38 µM (≈ 3 µg/mL) | 0.21 µM (≈ 0.0988 µg/mL) | > 200 µM | > 200 µM | 6.38 µM (≈ 3 µg/mL) | 2.13 µM (≈ 1 µg/mL) | > 200 µM | 170 nM
7 | CCn1cc(C(=O)O)c(=O)c2cc(F)c(N3CCN(C/C(=N\O)c4ccc(Cl)cc4)CC3)cc21 | -5.03 | 28.8 nM | 398 nM | > 200 µM | 6.16 µM (≈ 3 µg/mL) | 0.21 µM (≈ 0.102 µg/mL) | > 200 µM | > 200 µM | 6.16 µM (≈ 3 µg/mL) | > 200 µM | > 200 µM | 724 nM
8 | CCn1cc(C(=O)O)c(=O)c2cc(F)c(N3CCN(C/C(=N\O)c4ccc(OC)cc4)CC3)cc21 | -4.5 | 550 nM | 6920 nM | 3.23 µM (≈ 1.56 µg/mL) | 1.62 µM (≈ 0.782 µg/mL) | 0.027 µM (≈ 0.013 µg/mL) | 104 µM (≈ 50.2 µg/mL) | 25.9 µM (≈ 12.5 µg/mL) | 3.23 µM (≈ 1.56 µg/mL) | 0.41 µM (≈ 0.198 µg/mL) | 13 µM (≈ 6.27 µg/mL) | 
9 | CCn1cc(C(=O)O)c(=O)c2cc(F)c(N3CCNCC3)cc21 [NORFLOXACIN] |  |  |  | 9.8 µM (≈ 3.13 µg/mL) | 0.63 µM (≈ 0.201 µg/mL) | 0.041 µM (≈ 0.0131 µg/mL) | 9.8 µM (≈ 3.13 µg/mL) | 1.22 µM (≈ 0.39 µg/mL) | 0.16 µM (≈ 0.0511 µg/mL) | 4.89 µM (≈ 1.56 µg/mL) | 19.6 µM (≈ 6.26 µg/mL) | 
